# Results reported in the EternaBench riboswitch data.
# System: MS2 coat protein
# Experiment: apparent Kd, MS2 coat protein; higher = weaker binding; RNA-MaP array; FMN 200 µM where present
# Outline: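 In 100 mM Tris-HCl pH 7.5, 80 mM KCl, 4 mM MgCl2, BSA, DTT, yeast tRNA and Tween-20, SNAP-549-labelled MS2 coat protein was titrated from 0.7 or 1.5 nM, doubling to 3 µM, over designs transcribed by stalled E. coli RNA polymerase on Illumina sequencing-chip clusters. This was done first without ligand, then with ligand held constant. After green signal was normalised to red-channel RNA signal and control-cluster median Fmax, the apparent Kd was taken as the median of filtered per-cluster binding-curve fits.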
# [1] = designed as: OFF switch for flavin mononucleotide, no ligand
# [2] = ligand present: flavin mononucleotide, designed as: OFF switch for flavin mononucleotide
# [3] = designed as: ON switch for flavin mononucleotide, no ligand
# [4] = ligand present: flavin mononucleotide, designed as: ON switch for flavin mononucleotide
Sequence,apparent Kd [1] [nM],apparent Kd [2] [nM],apparent Kd [3] [nM],apparent Kd [4] [nM]
AACUCACAUGAGGAUCACCCAUGUGAGGAUAUAUUGUUAUGGAUGUUAUUUUGUAGUGGUAGAAGGCGCGUGAU,15.3,15.2,–,–
AACGUCCUAGGAUAUACGCUGGGACUCGCCAUGUGGGCCCUACAUGAGGAUCACCCAUGUAGAAGGAGGACAUG,19.5,12.9,–,–
ACAUGCAUAGCGAUAUGAUCGAGAGAUCAUGUCGCUAAAGUUAGAAGGACAUGAGGAUCACCCAUGUAGGAUAUGGGAGCAUGA,–,–,43.1,9.96
AUCAUGUAAGGAUAUCUUAUAUGGAUCUUCGGAUCAAGUUAAGAGAAGGUACAUGAGGAUCACCCAUGUAUAAC,23.2,35.8,–,–
UGCAUGUAAGGAUAUGCACUGCGCGAGCCUGACUCGCAAAGGCAGAAGGUACAUGAGGAUCACCCAUGUGAGAA,72.6,64.6,–,–
AUUAUUAUAAAUUUGGCAAGAAUCAGAAGGCGUUACAUGAGGAUCACCCAUGUUUUGUAUAGUAACGAGGAUAUGAUAUGGAAA,17,12.9,–,–
ACUAUACGAGGAUAUACUGUCAGUACUCAGAGGUUAAUGUGACAUGAGGAUCACCCAUGUAGAAGGCGUUUACU,28.9,31.3,–,–
CGAUUUACUGAGGAUAUUGCAUCACCCGACUGAUAAGAAGGCAGAACAUGAGGAUCACCCAUGUGGGUACUCAC,80.5,91.1,–,–
AAGAUGCGGGUAGGAUAUGGAAAUUAAUAAAGACCAGAAGGACUGGUCACACAACAUGAGGAUCACCCAUGUGUGUGUUGUGAA,11.9,10.4,–,–
GCAGCGUCUGCAGGAUAUCAGCACGUGUAGUGCUGAGAAGGGCACAUGAGGAUCACCCAUGUGAUCAAUUAAUAGACAUGCUGC,6.98,15.5,–,–
UACAGCCGCAUCCCAUCGCUGGAAGAGGAUAUACAUCAUCGCGCACUCACAUGAGGAUCACCCAUGUAGAAGGCUUCCUGGCGG,7.94,25.4,–,–
UGUACGGACAUGAGGAUCACCCAUGUAACCAAGCAGUUGGUACAGGAUAUCGCUUAGUGACUGAGCGAGAAGGGUGGUUCUGCA,–,–,45.2,62.6
GGGUACAUCGGAGGAUAUCAUGUAAAUACAUGAGGAUCACCCAUGUCGAUGGAGACAUCGGAGAUUGAGAAGGACGAUGUACCG,–,–,320,14
GGUACUCAAAGAGUACCAAUACGAACAUGAGGAUCACCCAUGUAGGAUAUGCUACUCAAAGAGUAGCAGAAGGACAUGCGCCUA,18.2,106,–,–
AAAUUGGUAGAGGAUAUCGGAUAGGAUUUACUGCGAGAAGGCUGCACAUGAGGAUCACCCAUGUUCUGUUGGGA,123,152,–,–
UGUCUGAUCUAAUAACAUGAGGAUCACCCAUGUGUUCACAACUAGGAUAUCGAUUGUUAAGACGUCGAGAAGGAGUAUACAUUA,39,53.5,–,–
CGCAAACAUGAGGAUCACCCAUGUCAUUGUGGUCAAGGAUAUGGGUUCCUAAAUGGAACACCAGAAGGUGAAAAGA,–,–,164,33.5
CAAAGGUGAGGAUAUACAUAACUAUGACGAAAGUCAUAAACACAUGAGGAUCACCCAUGUAGAAGGCACCACAA,26.3,37.9,–,–
CCAGCAACAUGAGGAUCACCCAUGUAGGAUAUCGCUAUUGUAAUCAUGAAACAUGAUUACAAUAGCGAGAAGGACAUAUGCUUU,11,12,–,–

Sequence,apparent Kd [1] [nM],apparent Kd [2] [nM],apparent Kd [3] [nM],apparent Kd [4] [nM]
UGUCGGAGCAGAGGAUAUUACAUGAGGAUCACCCAUGUGGAAGAACCAAGCUGGAAACAGCAAUGUAAGAAGGCUGCUCCGACA,1010,467,–,–
ACAUGAGGAUCACCCAUGUUCGUCGCGUUGUGUCGCGAGUCUGAGGAUAUCGAGGUGGGUUUUGUUGAGAAGGCGGGCCCGUGU,–,–,129,151
ACAUUUAAUACAGGAUAUGUUAGUAUACAGUAGAUUGGUUAUUACACAACAACAGAAGGGUAGUACAUGAGGAUCACCCAUGUA,–,–,15.6,12.1
ACAUGAGGAUGAGGAUAUUCAUACAUGAGGAUAGAAGAAGGCAUACAUGAGGAUCACCCAUGUAUACACAUGAGGAUCACCCAU,82.5,85.3,–,–
AAAAAACAUGAGGAUCACCCAUGUGAGGAUAUCCAAAAGUUAAAGAAAAAGACGAAAAGGAGAAGGCGCAAAAA,109,82,–,–
AAAGCAACAUGAGGAUCACCCAUGUAGGAUAUCGCUAUUGUAAUCAUGAAACAUGAUUACAAUAGCGAGAAGGACAUAUGCGGG,42.5,45.2,–,–
UUUGAUGUUGAGGAUAUGCUUUUUUUUAUUAUAGCAGAAGGCGAUACAUGAGGAUCACCCAUGUUCAUGGCUUU,12.8,15.5,–,–
GCCAACUAAUGAGGAUAUGGCACCUUAUUGGUGCCAGAAGGCAUGUCAAUUGACAUGAGGAUCACCCAUGUAUUAUAGUUGGCG,–,–,878,109
GUAAAGUGAGGAUAUGCUGGAGGUGUAUUCUACGUGUCGAAACAUGAGGAUCACCCAUGUAGAAGGCACGGGCG,10.2,13.1,–,–
GAUCACUGAGGAUAUACACAGAUACAAAGUAUCUGAGCGUGACAUGAGGAUCACCCAUGUAGAAGGCAGAGGUC,190,769,–,–
CUUUAACUACAAUUACAUGAGGAUCACCCAUGUUUUGGGAUGCAGGAUAUGUGGUAUAUUAAUUAACAGAAGGGCAAUAAUUAA,–,–,40.7,38.9
UUUUAACAUGAGGAUCACCCAUGUGAGGAUAUCGAAAUUUAUAUUAAUAUUUAUUUAUCGAGAAGGCACAUUUU,115,135,–,–
UGUUGUAGUACAGGAUAUGCGGUGGAUUCGGACAUGAGGAUCACCCAUGUGCCUUUAUAACGUCUGCAGAAGGGUGAAAGAACG,–,–,500,130
GGUCGUCAAAUUAACAUGAGGAUCACCCAUGUGAAAACACAUGAGGAUAUGCAUCCUAAUUGGAUGCAGAAGGCAUGGACGACC,–,–,16.5,6.21
CUCAAACAUGAGGAUCACCCAUGUGUUGUCGUGGGAGGAUAUCCCAGUUCGGUGGCGUCGGGAGAAGGCCUAUGUC,–,–,141,64.7
UCUGCCGCCGUGAGGAUAUGCCCGCGCGCCCGCGGGCAGAAGGCACAUGAGGAUCACCCAUGUCCCGCGGUUUU,16.3,37.3,–,–
AAAUCCGCUGAGGAUAUCAUGACUGAGAGGUCAUGAGAAGGCGGUACAUGAGGAUCACCCAUGUCUAUGGGCAA,492,454,–,–
UGUGAACAUGAGGAUCACCCAUGUGAGGAUAUACGAGCGUGAGAAAGAUAAAACGAGCGUAGAAGGCACAAGAA,75.1,102,–,–
AGUAGAUCAGGAUAUACAUAAAUGAUAAUUAUGUACCUAAUACAUGAGGAUCACCCAUGUAGAAGGGAUCUACA,14.9,17.9,–,–

Sequence,apparent Kd [1] [nM],apparent Kd [2] [nM],apparent Kd [3] [nM],apparent Kd [4] [nM]
AUUCCUAAUGUUAGGAUAUGCGACGGGUGACCGUUGCAGAAGGAACAUGAGGAUCACCCAUGUUUAAUAAAAUC,17.3,111,–,–
UUUUUACGAGGAUAUCGAUUGUGGUACAUGAGGAUCACCCAUGUAUGUGAUAUUGUAUUUCGAGAAGGCGUUCAGU,19.3,17.8,–,–
AAUUAACAUGAGGAUCACCCAUGUCGUAUUAUGGGAGGAUAUACGUGGACCGUAGUCCGCGUAGAAGGCCUAAUUA,–,–,36.6,18
CUGGUUGUCGAGGAUAUGUCCCGGCUCGCUGACGCAGAAGGCGACACAUGAGGAUCACCCAUGUCGGUUCGCGU,20.1,21.8,–,–
GCUGCUAUCGCAGGAUAUUACAUGGGAAAUAAAACAUGAGGAUCACCCAUGUAAAAUAUCGUAAAUAAGAAGGGCGAUAGCAGC,–,–,84.6,1180
UAUUAUAGCAGUGUAUUAAGAUCACAUGAGGAUCACCCAUGUAGAAGGUAUAAGCAAUAUGCUAAUAAGGAUAUACAACACUGC,8.13,27.5,–,–
CCACGUCACAUUAACAUGAGGAUCACCCAUGUCAAAAGACAUGAGGAUAUGCAUCCUAAUUGGAUGCAGAAGGCAUGGACGUGG,–,–,475,36.1
CAAAACAUCUCCGUGUUUGUCGAACAUGAGGAUCACCCAUGUAGAAGGCAUCGCGCGACGCGGGAUGAGGAUAUACGCUGGAUG,6.18,15.3,–,–
AUAUGAGAAGCAGGAUAUGUGAAAAAAAAACAUACAGAAGGGUUUAUGGGACAACAUGAGGAUCACCCAUGUUCUCUGUGAUGA,–,–,65.2,71
GGCUGCGUUGUGAAGGAUAUCCGCGUCUGGACAUGAGGAUCACCCAUGUAUGCUUGGAUCGUGCCGGAGAAGGUCACGGGUGAUU,–,–,124,46
CCAGAUAUGUGAGGAUAUAUAGUGGAAUACACUAUAGAAGGUAUGUGAGAACAUGAGGAUCACCCAUGUCAUUGGUUAUCUGGA,–,–,29.7,35.6
ACACAACAUGAGGAUCACCCAUGUCAGGAUAUGCAGAACAAGAACAAGACAAGACAGAGCAGAAGGGACAACAC,39.4,35.6,–,–
CCGAAUAUGCAGGAUAUCGUAUAGGAAACUAUACGAGAAGGGUAAACAUGAGGAUCACCCAUGUUCCUUAACGG,20.8,19.2,–,–
AAUUAUUAUUGAGGAUAUCGUAGUGAAACACUACGAGAAGGCGGUAUAAACAUGAGGAUCACCCAUGUGAGCCUGAUGCUUAUG,28.9,58.9,–,–
GCGUAAUAGGUGUAGCUAGUCAUUCAAGAAGGGUGGAGAACAUGAGGAUCACCCAUGUGGUUUAUACAGGAUAUUGAUAUACGC,–,–,258,51.2
ACAUGGAAUACAGGAUAUGUAAGUUUUAAGUAGAUUGGUUAUUACUUUACAACAGAAGGGUAAUACAUGAGGAUCACCCAUGUA,–,–,19.1,16
CGUGCGUAUGUGAGGAUAUGCUGGUCCUUGGAUCGGCAGAAGGCACAUGAGGAUCACCCAUGUGGUGUCGUCCA,85.8,64.5,–,–
CUUUUGUGAGGAUAUCAGUAGUAAAUAAUUAAAAUUACUACUGAGAAGGCACAUGAGGAUCACCCAUGUUCCUC,42.2,284,–,–
